{"data": "Measured values collected from several papers", "MTNR1B": "Melatonin receptor type 1B (MTNR1B, Homo sapiens, UniProt P49286)", "note": "Compare with care: the assays were run in different laboratories."}
{"SMILES": "Clc1ccc(CNc2cccc(-c3nnc[nH]3)c2)c(Br)c1", "target": "MTNR1B", "assay": "cell-free assay", "measurement": "Ki", "result": "1.41 µM"}
{"SMILES": "C=C1CC[C@@H]2[C@](C)(CO)[C@H](O)CC[C@@]2(C)[C@@H]1C/C=C1/C(=O)OC[C@H]1O", "target": "UDP-glucuronosyltransferase 2B7 (UGT2B7, Homo sapiens, UniProt P16662)", "assay": "enzyme activity, inhibitor", "setting": "pH 7.4", "measurement": "Ki", "result": "5.7 µM"}
{"SMILES": "COc1ccc2[nH]cc(CCNC(C)=O)c2c1I", "target": "MTNR1B", "assay": "cAMP, agonist, TR-FRET", "measurement": "EC50", "result": "0.229 µM"}
{"SMILES": "Cc1cc2nc3c(=O)[nH]c(=O)nc-3n(C[C@H](O)[C@H](O)[C@H](O)COP(=O)(O)OP(=O)(O)OC[C@H]3O[C@@H](n4cnc5c(N)ncnc54)[C@H](O)[C@@H]3O)c2cc1C", "target": "Transformer-2 protein homolog beta (Homo sapiens, UniProt P62995)", "assay": "binding", "setting": "lysate", "measurement": "Kd", "result": "0.036 µM"}
{"SMILES": "CC1(C)[C@@H](O)CC[C@]2(C)[C@H]3C(=O)C=C4[C@@H]5C[C@@](C)(C(=O)O)CC[C@]5(C)CC[C@@]4(C)[C@]3(C)CC[C@@H]12", "target": "Peroxiredoxin-1 (PRDX1, Homo sapiens, UniProt Q06830)", "assay": "binding, SPR", "measurement": "Kd", "result": "25 µM"}
{"SMILES": "CC(=O)NCCc1c(Cc2ccccc2)[nH]c2ccccc12", "target": "MTNR1B", "assay": "cAMP, antagonist, TR-FRET", "measurement": "Kb", "result": "~0.1 µM"}
{"SMILES": "CC(=O)c1cc([N+](=O)[O-])c(Sc2cccc(Cl)c2Cl)s1", "target": "Cathepsin D (CTSD, Homo sapiens, UniProt P07339)", "assay": "enzyme activity, inhibitor", "measurement": "EC50", "result": "> 50 µM"}
{"SMILES": "Cc1cc(Nc2cc3ncccc3c(N[C@@H]3C[C@H]4CC[C@@H](C3)N4CCC#N)n2)n[nH]1", "target": "Death-associated protein kinase 1 (DAPK1, Homo sapiens, UniProt P53355)", "assay": "binding, competition with immobilised ligand", "measurement": "Kd", "result": "0.096 µM"}
{"SMILES": "COc1ccc(-c2nsc(NC(=O)[C@@H]3C[C@H]3C)c2C)cc1", "target": "Metabotropic glutamate receptor 7 (GRM7, Homo sapiens, UniProt Q14831)", "assay": "calcium signal, agonist", "measurement": "EC50", "result": "> 16.7 µM"}
{"SMILES": "O=C(NCCc1cccc2ccccc12)C1CCC1", "target": "MTNR1B", "assay": "cAMP, agonist, TR-FRET", "measurement": "EC50", "result": "1.66 µM"}
{"SMILES": "COc1ccc2c(c1)C(=O)C1(Cc3ccccc3C1)O2", "target": "Peptidyl-prolyl cis-trans isomerase NIMA-interacting 1 (PIN1, Homo sapiens, UniProt Q13526)", "assay": "enzyme activity, inhibitor", "measurement": "Ki", "result": "100 µM"}
{"SMILES": "COc1cc(I)c2[nH]cc(CCNC(C)=O)c2c1", "target": "MTNR1B", "assay": "β-arrestin recruitment, agonist", "measurement": "EC50", "result": "0.0603 µM"}
{"SMILES": "Nc1nc(NCc2ccc(Oc3ccccc3)cc2)nc(-c2c(F)cccc2CO)n1", "target": "MTNR1B", "assay": "cell-free assay, radioligand", "measurement": "Ki", "result": "1.1 µM"}
{"SMILES": "COc1ccc(Br)c(CNc2cccnc2)c1", "target": "MTNR1B", "assay": "cell-free assay", "measurement": "Ki", "result": "0.00692 µM"}
